# pKi: −log10 of the molar value.
# What was measured:
# [1] = Inhibitory constant for [3H]YM-09151-2 binding to Dopamine receptor D2-like in porcine striatal membranes; type: cell membranes, Sus scrofa, Striatum, Membrane
# Rattus norvegicus [2] = organism: Rattus norvegicus; experiment: Amount of cGMP level in rat neostriatal membranes after incubation at 10 uM; type: functional
# Outline: (§1)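 Rat striatal membranes in 0.1 M phosphate buffer pH 7.0 with MgCl2 and 2.25 mM IBMX at 37 °C; reaction started with 54 µM GTP, 60 min at 37 °C; compounds at 0.1, 1.0, 10 µM. Stopped with HCl, boiled 5 min, centrifuged, filtered; cGMP measured by reverse-phase HPLC at 254 nm against standards, confirmed by cGMP EIA; mean ± SEM of triplicates.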
# Rattus norvegicus [3] = organism: Rattus norvegicus; experiment: Amount of cGMP level in rat neostriatal membranes after incubation at 0.1 uM; type: functional; outline: as §1
# Rattus norvegicus [4] = organism: Rattus norvegicus; experiment: Amount of cGMP level in rat neostriatal membranes after incubation at 1.0 uM; type: functional; outline: as §1
# Rattus norvegicus [5] = organism: Rattus norvegicus; experiment: Amount of cAMP level in rat neostriatal membranes after incubation at 1 uM; type: functional
# Outline: (§2)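 Rat striatal membranes; adenylyl cyclase reaction in 0.1 M Tris-HCl pH 8.3, 10 mM MgCl2, 0.1 M KCl, 37 °C, 60 min; compounds at 1, 10, 100 µM. Stopped with HCl (final 0.01 M) plus 5 min boiling, centrifuged, filtered. cAMP quantified by reverse-phase HPLC at 254 nm against standards, confirmed by cAMP EIA; pmol/mg protein, mean ± SEM of triplicates.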
# Rattus norvegicus [6] = organism: Rattus norvegicus; experiment: Amount of cAMP level in rat neostriatal membranes after incubation at 10 uM; type: functional; outline: as §2
# Rattus norvegicus [7] = organism: Rattus norvegicus; experiment: Amount of cAMP level in rat neostriatal membranes after incubation at 100 uM; type: functional; outline: as §2
# [8] = Inhibitory constant for [3H]YM-09151-2 binding to Dopamine receptor D2-like in porcine striatal membranes; NA= not active until 1e-5M; type: cell membranes, Sus scrofa
# [9] = Inhibitory constant for Dopamine receptor D1-like
# [10] = Inhibitory constant for Dopamine receptor D2-like
# Rattus norvegicus [11] = organism: Rattus norvegicus; experiment: Decrease of basal cAMP concentration mediated by striatal adenylyl cyclase activity in rat neostriatal membrane at 100 uM; type: functional; outline: as §2
# Rattus norvegicus [12] = organism: Rattus norvegicus; experiment: Amount of cGMP in rat neostriatal membranes after incubation at 10 uM; type: functional; outline: as §1
# Rattus norvegicus [13] = organism: Rattus norvegicus; experiment: Amount of cGMP in rat neostriatal membranes after incubation at 0.1 uM; type: functional; outline: as §1
# Rattus norvegicus [14] = organism: Rattus norvegicus; experiment: Amount of cGMP in rat neostriatal membranes after incubation at 1.0 uM; type: functional; outline: as §1
# [15] = biological target: Adenylate cyclase type 2 (Rattus norvegicus) (UniProt P26769); experiment: Inhibition of basal striatal adenylyl cyclase activity in rat neostriatal membrane at 100 uM; type: functional, cell membranes
# Outline: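 Rat striatal membranes incubated 60 min at 37 °C in 0.1 M Tris-HCl pH 8.3, 10 mM MgCl2, 0.1 M KCl. Reaction stopped with HCl (0.01 M final) and 5 min boiling. Filtered supernatant analysed for cAMP by reverse-phase HPLC at 254 nm against standards, confirmed by cAMP EIA. Tested at 1, 10 and 100 µM. Triplicates reported as mean ± SEM.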
# Sequence of Adenylate cyclase type 2 (Rattus norvegicus) (P26769 whole entry): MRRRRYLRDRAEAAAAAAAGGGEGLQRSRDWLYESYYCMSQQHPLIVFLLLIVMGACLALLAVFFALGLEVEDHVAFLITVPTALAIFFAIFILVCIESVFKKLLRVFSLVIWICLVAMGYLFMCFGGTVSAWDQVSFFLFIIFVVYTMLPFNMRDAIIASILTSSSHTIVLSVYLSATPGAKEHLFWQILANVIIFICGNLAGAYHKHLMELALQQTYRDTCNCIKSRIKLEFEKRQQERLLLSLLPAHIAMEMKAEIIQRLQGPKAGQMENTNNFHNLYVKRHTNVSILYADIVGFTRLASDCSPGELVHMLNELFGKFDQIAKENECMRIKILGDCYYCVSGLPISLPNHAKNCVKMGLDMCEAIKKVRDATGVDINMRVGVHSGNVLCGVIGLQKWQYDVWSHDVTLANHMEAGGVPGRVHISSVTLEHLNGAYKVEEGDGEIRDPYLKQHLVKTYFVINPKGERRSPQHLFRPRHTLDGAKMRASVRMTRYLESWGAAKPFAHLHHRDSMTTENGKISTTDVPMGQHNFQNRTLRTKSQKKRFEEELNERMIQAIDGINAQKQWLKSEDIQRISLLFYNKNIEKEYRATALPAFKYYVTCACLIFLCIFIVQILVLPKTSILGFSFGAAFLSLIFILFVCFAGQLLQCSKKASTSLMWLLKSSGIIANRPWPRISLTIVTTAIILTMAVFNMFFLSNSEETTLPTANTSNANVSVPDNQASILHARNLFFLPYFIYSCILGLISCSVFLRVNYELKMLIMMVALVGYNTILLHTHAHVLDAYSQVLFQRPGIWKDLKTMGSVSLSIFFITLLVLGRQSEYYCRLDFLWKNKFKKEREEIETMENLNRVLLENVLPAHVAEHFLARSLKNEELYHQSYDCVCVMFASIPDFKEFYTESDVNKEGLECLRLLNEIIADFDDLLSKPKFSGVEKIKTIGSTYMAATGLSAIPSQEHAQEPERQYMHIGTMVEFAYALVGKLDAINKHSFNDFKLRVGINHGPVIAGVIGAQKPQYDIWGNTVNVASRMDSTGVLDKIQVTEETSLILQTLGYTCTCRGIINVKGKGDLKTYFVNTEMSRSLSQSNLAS
pKi [1],Compound,cGMP content (pmol/mg protein) (Rattus norvegicus [2]),cGMP content (pmol/mg protein) (Rattus norvegicus [3]),cGMP content (pmol/mg protein) (Rattus norvegicus [4]),also measured
6.02,C=CCN(C)[C@@H]1Cc2cc(F)c(O)cc2[C@H]1c1ccccc1,,,,
5.72,COc1cc2c(cc1F)C[C@@H](N(C)C)[C@@H]2c1ccccc1,,,,
6.04,CCCN(CCC)[C@@H]1Cc2cc(F)c(O)cc2[C@H]1c1ccccc1,4.37,11.6,7.32,
6.77,CCCN(CCC)[C@@H]1Cc2cc(F)c(OC)cc2[C@H]1c1ccccc1,5.79,10.6,6.97,
5.51,CN[C@@H]1Cc2cc(OC)c(F)cc2[C@H]1c1ccccc1,,,,
4.77,COc1cc2c(cc1F)C[C@@H](N)[C@@H]2c1ccccc1,,,,
5.59,CN[C@@H]1Cc2cc(F)c(OC)cc2[C@H]1c1ccccc1,,,,
4.72,N[C@@H]1Cc2cc(F)c(O)cc2[C@H]1c1ccccc1,,,,
6.57,CCCN(C)[C@@H]1Cc2cc(OC)c(F)cc2[C@H]1c1ccccc1,3.78,11.2,4.96,cAMP content (pmol/mg protein) (Rattus norvegicus [5]): 105; cAMP content (pmol/mg protein) (Rattus norvegicus [6]): 103; cAMP content (pmol/mg protein) (Rattus norvegicus [7]): 84.6
6.62,CCCN(C)[C@@H]1Cc2cc(O)c(F)cc2[C@H]1c1ccccc1,5.56,11.5,7.45,
,Oc1cc2c(cc1O)C(c1ccccc1)CNCC2 (stereo not drawn),18.2,12.4,17.4,
,Br.CN(C)[C@@H]1Cc2cc(O)c(F)cc2[C@H]1c1ccccc1,,,,Ki [8]: Not Active
5.35,CN(C)[C@@H]1Cc2cc(F)c(O)cc2[C@H]1c1ccccc1,,,,
,CN1CCc2cc(F)c(O)cc2C1C1(c2ccccc2Cl)CC1 (stereo not drawn),,,,pKi [9]: 9.74; pKi [10]: 6.35
,CCN1CCCC1CNC(=O)c1cc(S(N)(=O)=O)ccc1OC (stereo not drawn),17.7,12.5,17.3,
6.19,CCCN(C)[C@@H]1Cc2cc(F)c(O)cc2[C@H]1c1ccccc1,1.78,10.9,5.79,cAMP content (pmol/mg protein) (Rattus norvegicus [5]): 103; cAMP content (pmol/mg protein) (Rattus norvegicus [6]): 93; cAMP content (pmol/mg protein) (Rattus norvegicus [7]): 74.4; Decrease (Rattus norvegicus [11]): 30%
6.19,C=CCN(C)[C@@H]1Cc2cc(F)c(OC)cc2[C@H]1c1ccccc1,,,,
4.92,CCCN(CCC)[C@@H]1Cc2cc(O)c(F)cc2[C@H]1c1ccccc1,,,,
6.51,C=CCN(C)[C@@H]1Cc2cc(OC)c(F)cc2[C@H]1c1ccccc1,,,,
6.26,CCCN(CCC)[C@@H]1Cc2cc(OC)c(F)cc2[C@H]1c1ccccc1,,,,
5.37,COc1cc2c(cc1F)[C@@H](c1ccccc1)[C@H](N(C)C)C2,,,,
4.82,N[C@@H]1Cc2cc(O)c(F)cc2[C@H]1c1ccccc1,,,,
6.19,C=CCN(C)[C@@H]1Cc2cc(O)c(F)cc2[C@H]1c1ccccc1,,,,
5.37,CN[C@@H]1Cc2cc(O)c(F)cc2[C@H]1c1ccccc1,,,,
4.92,COc1cc2c(cc1F)[C@@H](c1ccccc1)[C@H](N)C2,,,,
,NCCc1ccc(O)c(O)c1,4.02,11.7,6.15,cAMP content (pmol/mg protein) (Rattus norvegicus [5]): 95.1; cAMP content (pmol/mg protein) (Rattus norvegicus [6]): 89.8; cAMP content (pmol/mg protein) (Rattus norvegicus [7]): 85.6
6.32,CCCN(C)[C@@H]1Cc2cc(F)c(OC)cc2[C@H]1c1ccccc1,3.9,10.4,6.86,
5.29,CN[C@@H]1Cc2cc(F)c(O)cc2[C@H]1c1ccccc1,,,,
,CN1CCc2cc(Cl)c(O)cc2[C@@H](c2ccccc2)C1,,,,cGMP content (pmol/mg protein) (Rattus norvegicus [12]): 6.15; cGMP content (pmol/mg protein) (Rattus norvegicus [13]): 11.5; cGMP content (pmol/mg protein) (Rattus norvegicus [14]): 6.62
,CCCN(CCc1ccccc1)CCc1cccc(O)c1,3.78,10.4,7.45,cAMP content (pmol/mg protein) (Rattus norvegicus [5]): 104; cAMP content (pmol/mg protein) (Rattus norvegicus [6]): 93.1; cAMP content (pmol/mg protein) (Rattus norvegicus [7]): 79.3; inhibition [15]: 25%
